Measurements: article PMC2175342 (Nucleic Acids Research, 2007)
Like-named read-outs stand apart in the source and are kept apart here. One block for each compound: values may come before it.

Legend:
[1] = target: T1, HeLa cell telomerase (Homo sapiens, UniProt O14746); test: Semi-quantitative telomerase assay based on the 'stretch PCR' method; format: biochemical; details: for Km: natural dNTP substrate, Lineweaver–Burk plot analyses
[2] = target: T1, HeLa cell telomerase; details: cited from earlier work
[3] = system: telomerase from human leukemia cells and HeLa cells; details: cited from earlier work
[4] = system: immortalized human B- and T-cell lines; details: cited from earlier work
[5] = system: cherry salmon telomerase; test: Primer extension assay; format: biochemical; details: 18-mer (TTAGGG)3 primer, 5 or 20 µM analog
Procedure, shortened: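 Telomerase was partially purified from immature cherry salmon testis (DEAE-cellulose, 70% ammonium sulfate, dialysis). It extended 2 µM (TTAGGG)3 in Tris–HOAc pH 8.5, KOAc, 1 mM MgCl2, 1 mM DTT and 5 µM [α-32P]dTTP. Either 200 µM dATP with 0/5 µM dGTP plus 0/5/20 µM dGTP-analog, or 200 µM dGTP with 0/5 µM dATP plus 0/5/20 µM dATP-analog. Run 1 h at 25°C, then RNase A/proteinase K, 20% PAGE–7 M urea, phosphorimaging.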

T1 sequence (O14746 whole entry): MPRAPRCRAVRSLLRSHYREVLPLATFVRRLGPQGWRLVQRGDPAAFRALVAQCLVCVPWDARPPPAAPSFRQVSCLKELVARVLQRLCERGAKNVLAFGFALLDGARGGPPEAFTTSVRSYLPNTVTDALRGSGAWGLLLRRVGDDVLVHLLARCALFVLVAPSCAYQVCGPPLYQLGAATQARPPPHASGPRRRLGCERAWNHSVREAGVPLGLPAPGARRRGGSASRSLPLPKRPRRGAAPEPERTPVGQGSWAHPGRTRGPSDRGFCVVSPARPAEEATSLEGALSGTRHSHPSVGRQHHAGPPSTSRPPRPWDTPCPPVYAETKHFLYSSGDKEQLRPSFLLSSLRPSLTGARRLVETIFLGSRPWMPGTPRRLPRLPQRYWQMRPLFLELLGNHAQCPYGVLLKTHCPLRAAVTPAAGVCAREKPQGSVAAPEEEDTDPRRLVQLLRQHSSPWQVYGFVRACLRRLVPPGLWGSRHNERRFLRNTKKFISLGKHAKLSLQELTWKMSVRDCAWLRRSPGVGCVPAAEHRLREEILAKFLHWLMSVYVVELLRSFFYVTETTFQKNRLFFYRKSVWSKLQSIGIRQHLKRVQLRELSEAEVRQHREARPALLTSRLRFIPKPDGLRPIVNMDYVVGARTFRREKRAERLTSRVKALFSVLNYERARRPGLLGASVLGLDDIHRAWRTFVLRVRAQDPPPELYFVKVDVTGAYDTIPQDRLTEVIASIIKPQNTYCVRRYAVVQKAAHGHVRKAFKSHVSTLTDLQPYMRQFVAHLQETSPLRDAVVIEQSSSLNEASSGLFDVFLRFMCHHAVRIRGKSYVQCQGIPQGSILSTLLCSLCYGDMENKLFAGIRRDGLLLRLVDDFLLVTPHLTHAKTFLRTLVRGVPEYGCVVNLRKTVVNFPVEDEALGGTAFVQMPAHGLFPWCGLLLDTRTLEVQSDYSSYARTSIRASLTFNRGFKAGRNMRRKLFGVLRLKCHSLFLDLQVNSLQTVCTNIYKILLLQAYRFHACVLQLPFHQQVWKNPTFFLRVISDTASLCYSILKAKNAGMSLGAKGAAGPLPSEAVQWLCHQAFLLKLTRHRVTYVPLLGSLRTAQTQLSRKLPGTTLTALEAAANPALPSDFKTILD
T1 sequence (O60832 whole entry partner): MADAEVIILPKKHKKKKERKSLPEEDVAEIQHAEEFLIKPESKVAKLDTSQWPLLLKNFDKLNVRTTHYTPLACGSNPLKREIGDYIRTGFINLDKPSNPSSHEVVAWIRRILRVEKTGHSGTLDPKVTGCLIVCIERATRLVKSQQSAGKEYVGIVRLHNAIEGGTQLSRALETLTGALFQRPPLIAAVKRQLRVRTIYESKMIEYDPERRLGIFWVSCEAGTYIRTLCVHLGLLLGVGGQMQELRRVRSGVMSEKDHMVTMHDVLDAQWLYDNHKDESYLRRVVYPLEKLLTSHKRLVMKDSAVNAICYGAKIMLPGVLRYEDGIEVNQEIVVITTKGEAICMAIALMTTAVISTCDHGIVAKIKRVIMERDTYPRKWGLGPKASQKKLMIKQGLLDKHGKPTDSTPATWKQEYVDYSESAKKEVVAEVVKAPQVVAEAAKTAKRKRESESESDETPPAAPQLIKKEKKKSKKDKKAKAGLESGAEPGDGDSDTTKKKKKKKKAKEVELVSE
T1 sequence (Q9NX24 whole entry partner): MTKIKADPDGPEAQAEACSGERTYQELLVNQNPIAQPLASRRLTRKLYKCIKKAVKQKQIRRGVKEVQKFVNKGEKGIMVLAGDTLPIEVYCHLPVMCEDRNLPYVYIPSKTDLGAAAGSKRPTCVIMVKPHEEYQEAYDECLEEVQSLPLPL
T1 sequence (Q9NPE3 whole entry partner): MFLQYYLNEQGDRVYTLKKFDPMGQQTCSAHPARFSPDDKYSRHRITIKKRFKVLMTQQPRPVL
T1 sequence (Q9NY12 whole entry partner): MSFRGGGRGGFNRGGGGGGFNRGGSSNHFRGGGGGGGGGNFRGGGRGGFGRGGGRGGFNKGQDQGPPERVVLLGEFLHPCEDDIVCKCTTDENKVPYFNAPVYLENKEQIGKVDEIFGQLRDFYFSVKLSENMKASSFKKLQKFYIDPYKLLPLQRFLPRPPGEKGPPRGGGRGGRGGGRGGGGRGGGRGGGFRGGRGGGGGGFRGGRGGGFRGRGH
T1 sequence (Q9BUR4 whole entry partner): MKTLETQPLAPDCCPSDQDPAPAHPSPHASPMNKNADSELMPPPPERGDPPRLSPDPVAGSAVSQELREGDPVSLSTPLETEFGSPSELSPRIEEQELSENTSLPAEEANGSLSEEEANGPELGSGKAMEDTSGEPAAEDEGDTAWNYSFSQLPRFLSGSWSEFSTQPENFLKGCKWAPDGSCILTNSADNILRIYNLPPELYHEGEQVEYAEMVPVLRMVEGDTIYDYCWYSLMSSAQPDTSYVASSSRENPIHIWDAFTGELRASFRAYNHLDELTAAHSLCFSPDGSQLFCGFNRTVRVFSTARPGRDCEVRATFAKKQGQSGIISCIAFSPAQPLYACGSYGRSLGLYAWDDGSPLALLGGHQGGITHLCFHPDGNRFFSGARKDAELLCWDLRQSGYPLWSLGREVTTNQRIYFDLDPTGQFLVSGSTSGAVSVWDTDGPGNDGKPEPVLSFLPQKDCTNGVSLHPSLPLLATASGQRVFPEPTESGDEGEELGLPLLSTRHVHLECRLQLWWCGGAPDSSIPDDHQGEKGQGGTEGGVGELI

Compound: Cc1cn([C@H]2C[C@H](N=[N+]=[N-])[C@@H](COP(=O)(O)OP(=O)(O)OP(=O)(O)O)O2)c(=O)[nH]c1=O [AZTTP, 3′-Azido-3′-deoxythymidine 5′-triphosphate]
Ki [1]: 15000 nM
inhibitory effects on human telomerase ([1]; Figure 2B): weak
inhibition mode ([1]; Lineweaver–Burk plots, versus the corresponding dNTP): nearly competitive

Compound: Nc1nc2c(ncn2[C@@H]2O[C@H](COP(=O)(O)OP(=O)(O)OP(=O)(O)O)[C@@H](O)[C@@H]2O)c(=O)[nH]1 [araGTP, 9-β-D-Arabinofuranosylguanine 5′-triphosphate]
Ki [2]: 1200 nM

Compound: Nc1ncnc2c1ncn2[C@H]1C[C@H](O)[C@@H](COP(=O)(O)OP(=O)(O)OP(=O)(O)O)O1 [dATP]
Km [1]: 0.97 ± 0.31 µM

Compound: Nc1nc2c(ncn2[C@H]2CC[C@@H](CO)O2)c(=O)[nH]1 [ddG, 2′,3′-dideoxyguanosine]
telomere DNA shortening ([4]; 10 µM, long-term treatment): reproducible progressive telomere DNA shortening
effects on cell population doubling rates or morphology [4]: did not have observable effects

The next lines start with results.

Km [1]: 8.2 ± 2.1 µM
Compound: Nc1nc2c(ncn2[C@H]2C[C@H](O)[C@@H](COP(=O)(O)OP(=O)(O)OP(=O)(O)O)O2)c(=O)[nH]1 [dGTP]
Km [3]: 8 to 12 µM

Km [1]: 7.9 ± 1.8 µM
Compound: Cc1cn([C@H]2C[C@H](O)[C@@H](COP(=O)(O)OP(=O)(O)OP(=O)(O)O)O2)c(=O)[nH]c1=O [dTTP]
Km [3]: 8 to 12 µM

primer extension product with analog instead of dGTP or dATP [5]: distinct 22-mer product
Compound: Nc1nc2c(ncn2[C@H]2CC[C@@H](COP(=O)(O)OP(=O)(O)OP(=O)(O)O)O2)c(=O)[nH]1 [ddGTP]
Ki [2]: 650 nM
